Values belong to the compound of their own block, whether it stands above or below them. Activity calls are given as the source filed them. The rule behind the calls is not given here.
Tests used:
[1] = target: T1, Cystic fibrosis transmembrane conductance regulator (Homo sapiens, UniProt P13569); test: Activation of wild-type CFTR (unknown origin) expressed in forskolin-stimulated CHO cells assessed as increase in iodide efflux at 100 uM by gamma counting; format: cell-based
Method in brief: (§1)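 Iodide efflux with a robotic system. Cells were loaded at 37 °C for 30 min in Krebs' solution with 1 mM KI and Na¹²⁵I so the label reached equilibrium. The first three aliquots (t0–t2) in cold Krebs' buffer gave the baseline, and compound medium was used for t3–t8. Residual radioactivity was extracted with 0.1 M NaOH/0.1% SDS and gamma-counted. Relative rate = k_peak − k_basal (min⁻¹), expressed as % of maximal activation. EC50 came from nonlinear regression.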
Target sequence in this assay (P13569 whole entry, looked up): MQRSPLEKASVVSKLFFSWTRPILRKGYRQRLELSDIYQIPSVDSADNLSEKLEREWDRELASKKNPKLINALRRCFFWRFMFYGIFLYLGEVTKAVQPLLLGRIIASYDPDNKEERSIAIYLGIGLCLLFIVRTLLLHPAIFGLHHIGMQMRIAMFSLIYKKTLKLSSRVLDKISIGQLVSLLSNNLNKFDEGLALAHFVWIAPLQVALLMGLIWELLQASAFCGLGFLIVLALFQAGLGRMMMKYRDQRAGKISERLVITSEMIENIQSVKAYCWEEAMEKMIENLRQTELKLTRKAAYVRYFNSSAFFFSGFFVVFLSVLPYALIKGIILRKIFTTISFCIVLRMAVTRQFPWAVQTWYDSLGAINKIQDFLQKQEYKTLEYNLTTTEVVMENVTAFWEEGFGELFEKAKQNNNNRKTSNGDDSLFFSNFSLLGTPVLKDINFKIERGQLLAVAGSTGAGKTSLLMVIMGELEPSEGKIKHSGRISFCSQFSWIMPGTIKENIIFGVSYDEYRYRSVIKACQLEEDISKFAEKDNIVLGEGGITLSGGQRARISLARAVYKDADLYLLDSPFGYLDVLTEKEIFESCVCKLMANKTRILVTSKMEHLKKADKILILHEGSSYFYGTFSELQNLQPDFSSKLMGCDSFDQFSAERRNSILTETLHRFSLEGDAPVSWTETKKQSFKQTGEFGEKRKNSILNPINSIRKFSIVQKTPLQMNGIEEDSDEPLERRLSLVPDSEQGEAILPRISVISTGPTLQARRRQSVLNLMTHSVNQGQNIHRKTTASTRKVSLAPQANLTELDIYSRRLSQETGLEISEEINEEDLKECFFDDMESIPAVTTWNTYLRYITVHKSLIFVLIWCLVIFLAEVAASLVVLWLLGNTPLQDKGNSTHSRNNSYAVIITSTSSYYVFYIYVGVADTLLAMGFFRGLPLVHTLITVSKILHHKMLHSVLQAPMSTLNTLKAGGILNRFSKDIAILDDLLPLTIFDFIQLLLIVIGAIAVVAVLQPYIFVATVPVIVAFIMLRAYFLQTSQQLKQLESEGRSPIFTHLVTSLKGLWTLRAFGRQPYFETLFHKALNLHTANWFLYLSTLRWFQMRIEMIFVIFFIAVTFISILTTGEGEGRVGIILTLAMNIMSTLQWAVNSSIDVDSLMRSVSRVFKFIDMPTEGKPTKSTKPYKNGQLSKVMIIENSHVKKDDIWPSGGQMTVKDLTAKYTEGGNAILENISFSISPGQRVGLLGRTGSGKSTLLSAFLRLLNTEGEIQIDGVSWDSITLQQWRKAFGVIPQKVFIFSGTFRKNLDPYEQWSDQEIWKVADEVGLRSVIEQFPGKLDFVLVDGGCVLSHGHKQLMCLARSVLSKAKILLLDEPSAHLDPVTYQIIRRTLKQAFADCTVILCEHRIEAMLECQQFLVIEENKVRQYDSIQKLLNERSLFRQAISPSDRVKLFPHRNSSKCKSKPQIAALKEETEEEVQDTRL

[2] = target: T1, Cystic fibrosis transmembrane conductance regulator; test: Activation of wild-type CFTR (unknown origin) expressed in forskolin-stimulated CHO cells assessed as increase in iodide efflux by gamma counting; format: cell-based; method in brief: as §1
Target sequence in this assay (P13569 whole entry): as the sequence (P13569 whole entry, looked up) above

[3] = system: Cystic fibrosis transmembrane conductance regulator (Homo sapiens), P13569 [F508del]; test: (§2) Activation of CFTR F508 deletion mutant in forskolin-stimulated and miglustat-corrected human […] cells assessed as increase in iodide efflux by gamma counting; format: cell-based; method in brief: as §1
Sequence of Cystic fibrosis transmembrane conductance regulator (Homo sapiens), P13569 [F508del] (P13569 as listed by the source): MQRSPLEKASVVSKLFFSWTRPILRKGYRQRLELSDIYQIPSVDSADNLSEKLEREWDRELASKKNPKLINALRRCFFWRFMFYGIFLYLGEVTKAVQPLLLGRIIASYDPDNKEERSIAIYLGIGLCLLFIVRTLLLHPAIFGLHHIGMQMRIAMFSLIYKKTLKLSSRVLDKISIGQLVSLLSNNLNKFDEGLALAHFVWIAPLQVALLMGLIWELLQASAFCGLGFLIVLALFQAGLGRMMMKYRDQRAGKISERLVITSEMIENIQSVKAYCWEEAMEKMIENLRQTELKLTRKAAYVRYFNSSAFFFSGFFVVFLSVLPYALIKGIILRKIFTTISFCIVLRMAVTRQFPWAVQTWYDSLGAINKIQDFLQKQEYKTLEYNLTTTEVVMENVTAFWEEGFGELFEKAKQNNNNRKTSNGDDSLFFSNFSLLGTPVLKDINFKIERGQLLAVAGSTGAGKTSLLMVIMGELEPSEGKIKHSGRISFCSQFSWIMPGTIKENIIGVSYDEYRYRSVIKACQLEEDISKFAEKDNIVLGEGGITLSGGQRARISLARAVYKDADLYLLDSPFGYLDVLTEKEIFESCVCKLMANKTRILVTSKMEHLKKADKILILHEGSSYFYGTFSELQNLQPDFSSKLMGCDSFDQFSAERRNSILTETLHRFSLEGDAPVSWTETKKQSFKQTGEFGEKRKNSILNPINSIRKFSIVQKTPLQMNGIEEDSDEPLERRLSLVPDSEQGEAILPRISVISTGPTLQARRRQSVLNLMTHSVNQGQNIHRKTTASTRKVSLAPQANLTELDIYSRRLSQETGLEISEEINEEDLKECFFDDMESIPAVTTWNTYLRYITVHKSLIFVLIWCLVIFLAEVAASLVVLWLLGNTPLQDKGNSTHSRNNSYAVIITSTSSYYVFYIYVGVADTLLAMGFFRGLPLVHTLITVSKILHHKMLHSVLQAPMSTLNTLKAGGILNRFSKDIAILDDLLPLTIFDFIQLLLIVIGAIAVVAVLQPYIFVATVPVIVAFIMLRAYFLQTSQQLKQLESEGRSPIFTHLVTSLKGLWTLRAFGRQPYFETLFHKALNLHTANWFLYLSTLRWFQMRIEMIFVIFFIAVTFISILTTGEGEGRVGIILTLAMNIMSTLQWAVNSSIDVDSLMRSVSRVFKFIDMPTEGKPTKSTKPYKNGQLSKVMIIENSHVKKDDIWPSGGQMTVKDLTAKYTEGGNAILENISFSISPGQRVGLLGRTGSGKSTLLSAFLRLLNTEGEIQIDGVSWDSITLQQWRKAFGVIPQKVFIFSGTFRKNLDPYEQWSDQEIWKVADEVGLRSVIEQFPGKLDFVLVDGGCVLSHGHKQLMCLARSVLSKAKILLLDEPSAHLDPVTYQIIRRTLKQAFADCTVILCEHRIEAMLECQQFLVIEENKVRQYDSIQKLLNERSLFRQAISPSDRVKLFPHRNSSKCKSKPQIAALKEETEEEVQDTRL

[4] = target: Cystic fibrosis transmembrane conductance regulator (Homo sapiens, UniProt P13569, F508DEL); test: as §2; format: cell-based; method in brief: as §1
Sequence of Cystic fibrosis transmembrane conductance regulator (Homo sapiens, UniProt P13569, F508DEL) (P13569 as listed by the source): as above

[5] = target: T1, Cystic fibrosis transmembrane conductance regulator; test: Activation of CFTR in forskolin-stimulated human MM39 cells by DiSBAC2(3) dye based fluorescence analysis in presence of 1 uM CFTRinh-172; format: cell-based
Method in brief: (§3)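 Human tracheal gland MM39 cells were imaged cell by cell with the potential-sensitive oxonol probe DiSBAC2(3) (ex 535 nm, em 560 nm). Signal is Fx = (Ft − F0)/F0 × 100 relative to the time of stimulus addition. Histograms show the stable fluorescence variation, as mean ± SEM. The CFTR inhibitor CFTRinh-172 was used at 1 µM. Runs were done with or without forskolin.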
Target sequence in this assay (P13569 whole entry, looked up): as the sequence (P13569 whole entry, looked up) above

Rattus norvegicus [6] = test: Effect on salivary secretion in male Wistar rat assessed as net weight of saliva secreted at 30 uM, sc followed by treatment with 1 mM cholinergic inhibitor atropine; format: functional, organism-based
Method in brief: (§4)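 Male Wistar rats (250–300 g) were held supine. Basal secretion was blocked with atropine (1 mM). Saline containing 1 mM atropine plus compound (30 µM), isoprenaline (10 µM) or both was then injected subcutaneously into the cheek. Saliva was collected on paper pieces changed every 4 min and weighed. Secretion rate = saliva weight / collection time (min) / body weight (g).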

[7] = target: T1, Cystic fibrosis transmembrane conductance regulator; test: Activation of CFTR in human MM39 cells by DiSBAC2(3) dye based fluorescence analysis in presence of 1 uM CFTRinh-172; format: cell-based; method in brief: as §3
Target sequence in this assay (P13569 whole entry, looked up): as above

[8] = target: T1, Cystic fibrosis transmembrane conductance regulator; test: Activation of CFTR in forskolin-stimulated human MM39 cells by DiSBAC2(3) dye based fluorescence analysis; format: cell-based; method in brief: as §3
Target sequence in this assay (P13569 whole entry, looked up): as above

[9] = target: T1, Cystic fibrosis transmembrane conductance regulator; test: Activation of CFTR in human MM39 cells by DiSBAC2(3) dye based fluorescence analysis; format: cell-based; method in brief: as §3
Target sequence in this assay (P13569 whole entry, looked up): as above

CHO = test: Cytotoxicity against wild-type CFTR transfected CHO cells upto 300 uM after 24 hrs by MTT assay; format: cell-based, Cricetulus griseus; conditions: chinese hamster
Method in brief: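 Wt-CFTR CHO cells were exposed for 24 h, and viability was read by MTT reduction to formazan. Controls were untreated cells and cells deprived of medium for 24 h.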

Rattus norvegicus [10] = test: Potentiation of isprenaline-induced salivary secretion in male Wistar rat assessed as net weight of saliva secreted at 30 uM, sc followed by treatment with 1 mM cholinergic inhibitor atropine; format: functional, organism-based; method in brief: as §4

Compound: Cn1cnc2c1N=CN1C2=N[C@](C)(C(=O)O)[C@@H](O)[C@@]1(C)O
Activity [1]: inactive

Compound: C=CCn1cnc2c1N=CN1C2=N[C@](C)(C(=O)O)[C@H](O)[C@]1(C)O
EC50 [2]: 2.1 µM

Compound: CC(C)n1cnc2c1N=CN1C2=N[C@](C)(C(=O)O)[C@@H](O)[C@@]1(C)O
Activity [1]: inactive

Compound: C[C@]1(C(=O)O)N=C2c3ncn(CCCc4ccccc4)c3N=CN2[C@](C)(O)[C@@H]1O
Activity [1]: inactive

Compound: C[C@]1(C(=O)O)N=C2c3ncn(Cc4ccccc4)c3N=CN2[C@](C)(O)[C@@H]1O
Activity [1]: inactive

More lines, main results first:

Activity [1]: inactive
Compound: CCn1cnc2c1N=CN1C2=N[C@](C)(C(=O)O)[C@@H](O)[C@@]1(C)O

Activity [3]: Dose-dependent effect
EC50 [4]: 104 µM
Activity [5]: inactive
Activity [1]: Active
Activity [7]: inactive
Activity [8]: Active
Activity [9]: Active
EC50 [2]: 7.5 µM
Compound: C=CCn1cnc2c1N=CN1C2=N[C@](C)(C(=O)O)[C@@H](O)[C@@]1(C)O
Activity (Rattus norvegicus [6]): inactive
Activity (CHO): Non-toxic
Activity (Rattus norvegicus [10]): Active

Activity [1]: inactive
Compound: C#CCn1cnc2c1N=CN1C2=N[C@](C)(C(=O)O)[C@@H](O)[C@@]1(C)O

Activity [1]: inactive
Compound: C[C@]1(C(=O)O)N=C2c3ncn(CCCO)c3N=CN2[C@](C)(O)[C@@H]1O

Activity [1]: inactive
Compound: CCCCn1cnc2c1N=CN1C2=N[C@](C)(C(=O)O)[C@@H](O)[C@@]1(C)O

Reference: ChEMBL document CHEMBL3297677, “A new 9-alkyladenine-cyclic methylglyoxal diadduct activates wt- and F508del-cystic fibrosis transmembrane conductance regulator (CFTR) in vitro and in vivo” (Eur J Med Chem, 2014)
